PGC1a acetyl inh – inhibitors of PGC1a acetylation signal, primary screen, cell-based, U2OS, AlphaScreen, inhibitor mode | AlphaScreen anti-acetyl-lysine; with virally co-expressed GCN5 acetyltransferase | inhibition, % at 15.6 µM | actives 0.17% (n = 350,000) | AID 651687, 2012;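 active = every replicate shows inhibition of at least 40%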;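 note: 0% = neutral control wells and 100% = positive control wells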
S100A4 inh HTS – inhibitors of S100A4-myosin IIA peptide binding, primary screen, biochemical, fluorescence polarization, TAMRA-MyoIIA peptide | Protein S100-A4 (Homo sapiens), P26447 | inhibition, % at 10.7 µM | actives 0.14% (n = 360,000) | AID 652163, 2013;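 active = mean inhibition of at least 70% across replicates, with every replicate also reaching that level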
Target sequence (P26447 whole entry, looked up): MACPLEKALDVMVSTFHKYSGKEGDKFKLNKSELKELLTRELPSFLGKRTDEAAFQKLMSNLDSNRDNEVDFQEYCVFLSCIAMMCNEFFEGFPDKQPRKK
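Test system – S100A4 monomer (human) · Compound – single-point compound testing · Schedule – 5 min incubation before reading · Probe or stimulus – TAMRA-labelled myosin IIA heavy-chain peptide probe, 5 nM · Benchmarks – neutral control DMSO, positive control TFP · Medium – Calcium-containing HEPES buffer, pH 7.2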
Cneo AK release – Cryptococcus neoformans cell lysis inducers, primary screen, AK release luminescence, single concentration; C. neoformans lysis, adenylate kinase release luminescence, 4 h; normalised: neutral wells 0, clomiphene wells 100; lysis activity, % at 15 µM; actives 0.2% (n = 360,000); AID 651654, 2012;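 active = mean lysis activity across replicates of at least 80%, whatever share of replicates individually reach that level; inactive = mean lysis activity below 80%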
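Test system: log-phase Cryptococcus neoformans yeast cells; Quantity: yeast cell density of 5 × 10^6 cells/mL; Buffer or medium: YPD; Doses: single compound concentration per well; Timing: 4 h at 37 °C static, read 1 h later; Measured by: AK luminescence; Read-out basis: lysis from increased AK signal; Control set: Clomiphene as positive control.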
C2C12 statin – suppressors of statin myotoxicity in C2C12 myotubes, primary screen, cell-based, single point, plate reader; C2C12 myotubes + simvastatin, ATP luminescence, 48 h; scaled: DMSO 0, geranylgeraniol control 100; rescue of ATP level, % at 7.49 µM; actives 0.78% (n = 330,000);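 active = mean ATP rescue above about 67%, or every replicate alone reaching that limit, limit read from the data, passing the limit was not always enough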;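 note: myotubes were challenged with 10 µM simvastatin during compound exposure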
Ecoli rRNA inh – reduced GFP signal of wild-type E. coli, primary screen, bacterial rRNA inhibitor project, GFP/RFP fluorescence, OD600, single point | E. coli WT GFP vs humanized-ribosome RFP mutants, 24 h; hits give low values; DMSO median 0, no signal -100 | GFP signal change (wild-type ribosome), % (no concentration beside the values) | actives 1.6% (n = 350,000) | AID 720706, 2013;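 active = significant combined selectivity score with lowered wild-type GFP, culture density cut under 30%, mutant RFP and density less affected; inactive = any of these conditions unmet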
SIRT5 inh – SIRT5 desuccinylase inhibitors, primary screen, biochemical, fluorescence imaging, single point, set 5; Purified SirT5, succinyl-peptide AMC, trypsin-coupled fluorescence; inhibition, % at 15 µM; actives 1.1% (n = 330,000); AID 652115, 2013; in the data active = inhibition above about 15%
Target sequence (Q9NXA8 whole entry, looked up): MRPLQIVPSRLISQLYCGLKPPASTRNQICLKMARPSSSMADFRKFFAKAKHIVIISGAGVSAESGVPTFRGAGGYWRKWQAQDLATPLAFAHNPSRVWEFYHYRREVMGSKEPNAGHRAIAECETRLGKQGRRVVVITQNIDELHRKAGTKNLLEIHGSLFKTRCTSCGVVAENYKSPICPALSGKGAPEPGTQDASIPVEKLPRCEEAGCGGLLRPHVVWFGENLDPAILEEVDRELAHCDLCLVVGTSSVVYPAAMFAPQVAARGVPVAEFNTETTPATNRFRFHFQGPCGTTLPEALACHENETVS
Starred values were filed as active, the others as inactive; . = no result given. Compounds with a hit are over-represented: about 3% of the library has one in this group of screens.

SMILES | PGC1a acetyl inh | S100A4 inh HTS | Cneo AK release | C2C12 statin | Ecoli rRNA inh | SIRT5 inh
COCCNC(=O)c1nn(-c2cc(OC)cc(OC)c2)c(=O)c2ccccc12 | 0 | . | 0 | 110* | . | .
C[C@H](CO)N1C[C@H](C)[C@@H](CN(C)C(=O)c2ccccc2)OCCCC[C@H](C)Oc2ccc(NS(=O)(=O)c3ccccc3)cc2C1=O | 15 | 9 | -2 | . | -2 | -2
CNC[C@H]1OCCCC[C@H](C)Oc2ccc(NS(=O)(=O)c3ccc(C)cc3)cc2C(=O)N([C@@H](C)CO)C[C@@H]1C | -5 | -17 | -7 | 1 | 1 | 6
Cc1[nH][nH]c(=O)c1C(c1c(C)[nH][nH]c1=O)c1cn(Cc2ccc(Cl)c(Cl)c2)c2ccccc12 | . | -6 | -2 | . | -30* | 4
CCNC(=O)C[C@H]1CC[C@H]2[C@@H](COc3ccc(NC(=O)Nc4cccc(OC)c4)cc3C(=O)N2C)O1 | -7 | . | -2 | 24 | 1 | .
COc1ccc(N2CCN(C(=O)COC(=O)Cc3c(F)cccc3Cl)CC2)cc1 | . | -14 | 0 | 2 | -9 | -1
O=C(Nc1ccc2c(c1)OCO2)N[C@H]1CC[C@@H](CC(=O)N2CCN(c3ccccc3)CC2)O[C@H]1CO | 1 | 4 | -1 | 23 | -4 | 1
COc1ccc(C(C)=NNc2ccc([N+](=O)[O-])cc2S(=O)(=O)Nc2ccccc2C(=O)O)c(OC)c1 | -7 | 1 | 0 | 5 | -20* | 15*
O=C(c1ccc(Cl)cc1)N1CCN(c2ccnc3cc(Cl)ccc23)CC1 | -9 | 0 | . | . | -29* | 7
CC(=O)c1cccc(NC(=O)NC2CCCCCCC2)c1 | 2 | -4 | -1 | . | -29 | 0
Cc1c(Cc2ccc3c(c2)OCO3)sc(NC(=O)c2cccc3ccccc23)c1C(N)=O | . | 4 | -2 | -13 | 1 | 7
CC(C)C#Cc1ccc2c(c1)O[C@@H](CN(C)C)[C@@H](C)CN([C@H](C)CO)S2(=O)=O | -7 | . | . | 5 | 2 | .
CC(C)CC#Cc1ccc2c(c1)O[C@@H](CN(C)C(=O)NC1CCCC1)[C@H](C)CN([C@H](C)CO)S2(=O)=O | -7 | -21 | -2 | . | -4 | 25*
Cc1ccc(C(=O)Nc2c(-c3ccc(Cl)cc3)[nH][nH]c2=O)cc1 | 9 | 0 | 4 | -6 | -4 | 5
CN(C)C(=O)[C@H]1[C@H](CO)[C@H]2Cn3c(ccc(C4=CCCCC4)c3=O)[C@@H]1N2Cc1cccnc1 | . | 7 | -5 | -17 | 3 | -33
O=[N+]([O-])c1ccc(Cc2ccccn2)cc1 | 5 | 1 | 4 | -1 | -3 | -2
CCCn1c(SCc2nc3ccccc3s2)n[nH]c1=O | 3 | -2 | . | . | 8 | -1
CCCNC(=O)NC(=O)CSc1nnc(C)n1N | -6 | . | -1 | 80* | . | .
C[C@H](CO)N1C[C@H](C)[C@@H](CN(C)CC2CC2)Oc2ccc(NC(=O)CCCN(C)C)cc2C1=O | 11 | 10 | 54 | -4 | 3 | 0
C=CCn1c(-c2cc(-c3ccc(C)cc3)nc3ccccc23)n[nH]c1=S | 18 | -5 | . | . | -29* | -6
C[C@@H]1CN([C@H](C)CO)S(=O)(=O)c2ccc(C#Cc3ccc(F)cc3)cc2O[C@H]1CN(C)S(=O)(=O)c1cn(C)cn1 | 0 | -9 | -3 | 3 | 2 | 0
COc1ccc(S(=O)(=O)N(C)C[C@H]2OCCCC[C@H](C)Oc3ccc(NS(=O)(=O)c4ccc(C)cc4)cc3C(=O)N([C@@H](C)CO)C[C@H]2C)cc1 | -27 | -20 | 0 | 9 | 2 | 20*
COc1ccc(OCc2cc(C(=O)N[C@H]3CCCCNC3=O)no2)c(Cl)c1 | 0 | 16 | -12 | . | -1 | -3
Cc1ccc(S(=O)(=O)Nc2ccc3c(c2)C(=O)N([C@@H](C)CO)C[C@@H](C)[C@@H](CN(C)C(=O)Nc2cccc4ccccc24)OCCCC[C@@H](C)O3)cc1 | -10 | 10 | 2 | . | 1 | 17*
Cc1ccc(S(=O)(=O)Nc2ccc3c(c2)C(=O)N([C@H](C)CO)C[C@H](C)[C@@H](CN(C)C(=O)Nc2c(C)noc2C)OCCCC[C@@H](C)O3)cc1 | 18 | 8 | -3 | . | 5 | -6
C[C@@H]1CN([C@@H](C)CO)C(=O)c2cc(NC(=O)CCCCCC(=O)Nc3ccccc3N)ccc2O[C@@H]1CN(C)C(=O)Nc1ccc(C(F)(F)F)cc1 | -9 | 5 | 57 | 68* | -9 | 9

From PubChem BioAssay
